Measured values from ChEMBL document CHEMBL1127811, “Inhibitors of cholesterol biosynthesis. 2. Hypocholesterolemic and antioxidant activities of benzopyran and tetrahydronaphthalene analogues of the tocotrienols” (J Med Chem, 1994).
Where “and” joins values, the source holds several entries; their conditions need not be identical. Equal values may be shown once.

Experiments:
Gallus gallus [1] = species on record: Gallus gallus; test: (§1) Hypocholesterolemic activity in 6-week old male mormocholesterolemic chickens using experiment 4; type: functional
In short: (§2)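 Male chickens, 6 weeks old. Test compound mixed at 50 ppm into a corn-soybean control diet; controls get the diet alone. After the feeding period, birds are fasted 36 h and refed 48 h before sacrifice. Serum total, LDL and HDL cholesterol (mg/100 mL) and triglycerides measured; expressed as mean ± SD and percent of control, n = 6–12 per group.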

Gallus gallus [2] = species on record: Gallus gallus; test: as §1; type: functional; remark: listed apart in the source
In short: (§3)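 Six-week-old male chickens fed corn-soybean control diet with test compound at 50 ppm. Birds fasted 36 h, then refed 48 h before sacrifice. Serum total, LDL and HDL cholesterol and triglycerides measured (mg/100 mL), HDL/total ratio computed. Means ± SD, n = 6–12 per group, also as % of control. Significance p < 0.01 within each study.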

HepG2 = test: In vitro inhibition of cholesterol biosynthesis in Hep G2 cells; type: functional, Homo sapiens; set-up: concentration or dose not given beside the values
In short: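 HepG2 human hepatoma cells incubated 4 h with compound at 10 μM, DMSO vehicle controls. Mean % inhibition vs controls, SD ≤ ±10%, n ≥ 8.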

[3] = LDL oxidation assay as spectrophotometric determination of TBARS; type: functional
In short: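 LDL (0.5 mg/mL protein stock) in saline/20 mM HEPES with drug in ethanol, oxidised by CuSO4 (4 × 10⁻⁴ M stock), 37 °C, 5 h, in duplicate. Stopped with EDTA; TCA/TBA added, boiled 30 min, A535 read. Malonaldehyde equivalents from tetramethoxypropane standard curve. IC50 = concentration inhibiting 50% TBARS vs ethanol controls.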

[4] = Compound oxidation potential using cyclic voltametry; type: ADME
Gallus gallus [5] = species on record: Gallus gallus; test: Ratio of HDL/total cholesterol value; type: functional; in short: as §3
Gallus gallus [6] = species on record: Gallus gallus; test: (§4) Hypocholesterolemic activity in 6-week old male mormocholesterolemic chickens using experiment 3; type: functional; in short: as §2
Gallus gallus [7] = species on record: Gallus gallus; test: as §4; type: functional; in short: as §3; remark: listed apart in the source
[8] = target: T1, 3-hydroxy-3-methylglutaryl-coenzyme A reductase (Homo sapiens) (UniProt P04035); test: In vitro suppression of HMG-CoA reductase (HMGR) in Hep G2 cells; type: cell-based; set-up: concentration or dose not given beside the values; details: HepG2, concentration not given here
T1 sequence (whole entry): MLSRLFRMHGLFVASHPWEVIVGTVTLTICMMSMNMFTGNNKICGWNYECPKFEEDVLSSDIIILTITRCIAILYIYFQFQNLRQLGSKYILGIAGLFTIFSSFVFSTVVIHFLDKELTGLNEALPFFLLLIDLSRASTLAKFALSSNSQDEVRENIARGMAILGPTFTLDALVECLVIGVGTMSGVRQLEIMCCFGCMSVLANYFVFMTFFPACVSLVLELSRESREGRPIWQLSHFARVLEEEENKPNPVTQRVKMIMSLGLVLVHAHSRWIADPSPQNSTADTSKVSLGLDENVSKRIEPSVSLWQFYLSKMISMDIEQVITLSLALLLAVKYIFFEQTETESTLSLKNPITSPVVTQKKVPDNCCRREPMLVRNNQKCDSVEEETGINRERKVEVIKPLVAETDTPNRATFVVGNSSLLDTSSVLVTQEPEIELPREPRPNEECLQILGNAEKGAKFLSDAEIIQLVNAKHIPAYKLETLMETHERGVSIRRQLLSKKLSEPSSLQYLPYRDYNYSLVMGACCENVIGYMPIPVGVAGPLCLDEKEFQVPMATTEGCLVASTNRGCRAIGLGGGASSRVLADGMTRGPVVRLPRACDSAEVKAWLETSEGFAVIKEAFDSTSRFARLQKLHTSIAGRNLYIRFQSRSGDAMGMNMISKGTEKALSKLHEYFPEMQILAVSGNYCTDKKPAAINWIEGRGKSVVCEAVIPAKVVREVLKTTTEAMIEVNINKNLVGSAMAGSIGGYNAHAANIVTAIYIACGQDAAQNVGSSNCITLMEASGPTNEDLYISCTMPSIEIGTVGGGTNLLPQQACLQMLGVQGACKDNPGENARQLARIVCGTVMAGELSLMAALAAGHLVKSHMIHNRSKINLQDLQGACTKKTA
In short: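 HepG2 cells treated 4 h with compound at 10 μM, DMSO vehicle controls. HMG-CoA reductase activity assayed in microsomal fraction isolated at end of incubation. Mean % suppression vs controls, SD ≤ ±10%, n ≥ 8.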

Gallus gallus [9] = species on record: Gallus gallus; test: Hypocholesterolemic activity in 6-week old male mormocholesterolemic chickens using experiment 2; type: functional; in short: as §3
Gallus gallus [10] = species on record: Gallus gallus; test: (§5) Hypocholesterolemic activity in 6-week old male mormocholesterolemic chickens using experiment 1; type: functional; in short: as §2
Gallus gallus [11] = species on record: Gallus gallus; test: as §5; type: functional; in short: as §3; remark: listed apart in the source

CC(C)=CCCC1(C)CCc2cc(O)ccc2O1 (stereo not drawn)
LDL cholesterol (Gallus gallus [1]): 32 mg 100ml-1
HDL cholesterol (Gallus gallus [2]): 93 mg 100ml-1
Total cholesterol (Gallus gallus [2]): 131 mg 100ml-1
Triglycerides (Gallus gallus [2]): 73 mg 100ml-1
Inhibition (HepG2): 35%
IC50 [3]: 2000 nM
Potential [4]: 1.2
Ratio (Gallus gallus [5]): 0.71

CC(C)=CCC/C(C)=C/CC/C(C)=C/CCC1(C)CCc2cc(O)c3ccccc3c2O1 (stereo not drawn)
LDL cholesterol (Gallus gallus [6]): 61 mg 100ml-1
HDL cholesterol (Gallus gallus [7]): 97 mg 100ml-1
Total cholesterol (Gallus gallus [7]): 160 mg 100ml-1
Triglycerides (Gallus gallus [7]): 81 mg 100ml-1
inhibition [8]: 57%
Inhibition (HepG2): 57%
Potential [4]: 0.8
Ratio (Gallus gallus [5]): 0.61

CC(C)=CCC/C(C)=C/CC/C(C)=C/CCC1(C)CCc2c(C)c(O)cc(C)c2O1 (stereo not drawn)
inhibition [8]: 21%
Inhibition (HepG2): 43%
IC50 [3]: 7000 nM
Potential [4]: 1.05

CC(C)=CCC/C(C)=C/CC/C(C)=C/CCC1CCc2cc(O)ccc2C1 (stereo not drawn)
LDL cholesterol (Gallus gallus [6]): 57 mg 100ml-1
HDL cholesterol (Gallus gallus [7]): 94 mg 100ml-1
Total cholesterol (Gallus gallus [7]): 152 mg 100ml-1
Triglycerides (Gallus gallus [7]): 76 mg 100ml-1
Inhibition (HepG2): 40%
Ratio (Gallus gallus [5]): 0.62

CC(C)=CCC/C(C)=C/CC/C(C)=C/CCC1(C)CCc2cc(O)c(C(C)(C)C)cc2O1 (stereo not drawn)
Inhibition (HepG2): 38%
IC50 [3]: 10000 nM

CC(C)=CCC/C(C)=C/CC/C(C)=C/CCC1(C)CCc2cc(O)ccc2O1 (stereo not drawn)
Triglycerides (Gallus gallus [9]): 80 mg 100ml-1
inhibition [8]: 53%
Inhibition (HepG2): 62%
IC50 [3]: 600 nM
Potential [4]: 1.05
Ratio (Gallus gallus [5]): 0.61

CC(C)=CCC/C(C)=C/CC/C(C)=C/CCC1CCc2cc(O)c(C)c(C)c2O1 (stereo not drawn)
LDL cholesterol (Gallus gallus [6]): 85 mg 100ml-1
LDL cholesterol (Gallus gallus [1]): 76 mg 100ml-1
HDL cholesterol (Gallus gallus [2]): 97 mg 100ml-1
Total cholesterol (Gallus gallus [2]): 178 mg 100ml-1
Triglycerides (Gallus gallus [2]): 83 mg 100ml-1
HDL cholesterol (Gallus gallus [7]): 102 mg 100ml-1
Total cholesterol (Gallus gallus [7]): 197 mg 100ml-1
Triglycerides (Gallus gallus [7]): 86 mg 100ml-1
inhibition [8]: 67%
Inhibition (HepG2): 62%
Ratio (Gallus gallus [5]): 0.52 and 0.54

C/C(=C\CCC1(C)CCc2cc(O)c(F)cc2O1)CO (stereo not drawn)
Inhibition (HepG2): 15%
IC50 [3]: > 10000 nM

CC(C)=CCC/C(C)=C/CC/C(C)=C/CCC1(C)CCc2cc(O)c(C)c(C)c2O1 (stereo not drawn)
LDL cholesterol (Gallus gallus [6]): 51 mg 100ml-1
LDL cholesterol (Gallus gallus [1]): 33 mg 100ml-1
LDL cholesterol (Gallus gallus [10]): 29 mg 100ml-1
HDL cholesterol (Gallus gallus [2]): 85 mg 100ml-1
Total cholesterol (Gallus gallus [2]): 125 mg 100ml-1
Triglycerides (Gallus gallus [2]): 57 mg 100ml-1
HDL cholesterol (Gallus gallus [11]): 89 mg 100ml-1
Total cholesterol (Gallus gallus [11]): 121 mg 100ml-1
Triglycerides (Gallus gallus [11]): 62 mg 100ml-1
HDL cholesterol (Gallus gallus [7]): 94 mg 100ml-1
Total cholesterol (Gallus gallus [7]): 151 mg 100ml-1
Triglycerides (Gallus gallus [7]): 83 mg 100ml-1
inhibition [8]: 61%
Inhibition (HepG2): 69%
IC50 [3]: 1800 nM
Potential [4]: 0.94
Ratio (Gallus gallus [5]): 0.74 and 0.62 and 0.68

CC(C)=CCC/C(C)=C/CCC1(C)CCc2c(O)cc(N3CCCC3)cc2O1 (stereo not drawn)
Inhibition (HepG2): 54%
IC50 [3]: 4000 nM

CC(C)=CCC/C(C)=C/CCC1(C)CCc2cc(O)ccc2O1 (stereo not drawn)
LDL cholesterol (Gallus gallus [1]): 33 mg 100ml-1
HDL cholesterol (Gallus gallus [2]): 93 mg 100ml-1
Total cholesterol (Gallus gallus [2]): 130 mg 100ml-1
Triglycerides (Gallus gallus [2]): 73 mg 100ml-1
inhibition [8]: 52%
Inhibition (HepG2): 48%
IC50 [3]: 2000 nM
Ratio (Gallus gallus [5]): 0.72

CC(=O)Oc1cc2c(c(C)c1C)OC(CC/C=C(\C)CC/C=C(\C)CCC=C(C)C)CC2 (stereo not drawn)
LDL cholesterol (Gallus gallus [1]): 44 mg 100ml-1
HDL cholesterol (Gallus gallus [2]): 87 mg 100ml-1
Total cholesterol (Gallus gallus [2]): 139 mg 100ml-1
Triglycerides (Gallus gallus [2]): 67 mg 100ml-1
Ratio (Gallus gallus [5]): 0.63

CC(C)=CCC/C(C)=C/CC/C(C)=C/CCC1(C)CCc2cc(O)cc(Br)c2O1 (stereo not drawn)
LDL cholesterol (Gallus gallus [6]): 45 mg 100ml-1
HDL cholesterol (Gallus gallus [7]): 93 mg 100ml-1
Total cholesterol (Gallus gallus [7]): 139 mg 100ml-1
Triglycerides (Gallus gallus [7]): 87 mg 100ml-1
Inhibition (HepG2): 62%
Ratio (Gallus gallus [5]): 0.67

CC(C)=CCC/C(C)=C/CC/C(C)=C/CCC1(C)CCc2ccc(O)cc2O1 (stereo not drawn)
Inhibition (HepG2): 58%
IC50 [3]: > 10000 nM
Potential [4]: 1.44

CC(C)=CCC/C(C)=C/CC/C=C\CCC1(C)CCc2cc(O)c(C)c(C)c2O1 (stereo not drawn)
inhibition [8]: 45%
Inhibition (HepG2): 81%

CC(C)=CCC/C(C)=C\CCC1(C)CCc2cc(O)ccc2O1 (stereo not drawn)
LDL cholesterol (Gallus gallus [1]): 39 mg 100ml-1
HDL cholesterol (Gallus gallus [2]): 94 mg 100ml-1
Total cholesterol (Gallus gallus [2]): 142 mg 100ml-1
Triglycerides (Gallus gallus [2]): 67 mg 100ml-1
inhibition [8]: 39%
Inhibition (HepG2): 55%
IC50 [3]: 2000 nM
Ratio (Gallus gallus [5]): 0.66

CC(C)=CCC/C(C)=C/CCC#CCCC1(C)CCc2cc(O)c(C)c(C)c2O1 (stereo not drawn)
inhibition [8]: 46%
Inhibition (HepG2): 81%

CC(C)=CCC/C(C)=C/CC/C(C)=C/CCC1(C)CCc2cc(O)c(F)cc2O1 (stereo not drawn)
inhibition [8]: 33%
Inhibition (HepG2): 60%
IC50 [3]: 3000 nM
Potential [4]: 1.21

CC(C)=CCC/C(C)=C/CC/C(C)=C/CCC1(C)CCc2c(cc(C)c(O)c2C)O1 (stereo not drawn)
inhibition [8]: 40%
Inhibition (HepG2): 42%
IC50 [3]: > 10000 nM
Potential [4]: 1.06

CC(C)=CCC/C(C)=C/CC/C(C)=C/CCC1(C)CC(=O)c2cc(O)c(C)c(C)c2O1 (stereo not drawn)
LDL cholesterol (Gallus gallus [10]): 36 mg 100ml-1
HDL cholesterol (Gallus gallus [11]): 108 mg 100ml-1
Total cholesterol (Gallus gallus [11]): 133 mg 100ml-1
Triglycerides (Gallus gallus [11]): 64 mg 100ml-1
inhibition [8]: 16%
Inhibition (HepG2): 93%
IC50 [3]: 2000 nM
Potential [4]: 1.2
Ratio (Gallus gallus [5]): 0.81

CC(C)=CCC/C(C)=C/CC/C(C)=C/CCC1(C)CCc2cc(O)cc(C#N)c2O1 (stereo not drawn)
LDL cholesterol (Gallus gallus [6]): 54 mg 100ml-1
HDL cholesterol (Gallus gallus [7]): 94 mg 100ml-1
Total cholesterol (Gallus gallus [7]): 151 mg 100ml-1
Triglycerides (Gallus gallus [7]): 83 mg 100ml-1
Inhibition (HepG2): 63%
Ratio (Gallus gallus [5]): 0.62
